Test results from ChEMBL document CHEMBL2034960, “Bryonolic acid transcriptional control of anti-inflammatory and antioxidant genes in macrophages in vitro and in vivo” (J Nat Prod, 2012).
Calls of active or inactive are those of the source.

Key:
[1] = test system: Peritoneal macrophage cell; experiment: Induction of HO1 […] expression in Nrf2-knockout mouse primary peritoneal macrophages at 5 to 100 uM after 48 hrs by immunoblot analysis; assay type: functional, cell-based
[2] = target: T1, Nuclear factor erythroid 2-related factor 2 (Mus musculus) (UniProt Q60795); experiment: Induction of Nrf2-mediated CAT mRNA expression in mouse RAW264.7 cells at 100 uM after 16 hrs by quantitative RT-PCR analysis relative to control; assay type: cell-based
T1 sequence (whole entry): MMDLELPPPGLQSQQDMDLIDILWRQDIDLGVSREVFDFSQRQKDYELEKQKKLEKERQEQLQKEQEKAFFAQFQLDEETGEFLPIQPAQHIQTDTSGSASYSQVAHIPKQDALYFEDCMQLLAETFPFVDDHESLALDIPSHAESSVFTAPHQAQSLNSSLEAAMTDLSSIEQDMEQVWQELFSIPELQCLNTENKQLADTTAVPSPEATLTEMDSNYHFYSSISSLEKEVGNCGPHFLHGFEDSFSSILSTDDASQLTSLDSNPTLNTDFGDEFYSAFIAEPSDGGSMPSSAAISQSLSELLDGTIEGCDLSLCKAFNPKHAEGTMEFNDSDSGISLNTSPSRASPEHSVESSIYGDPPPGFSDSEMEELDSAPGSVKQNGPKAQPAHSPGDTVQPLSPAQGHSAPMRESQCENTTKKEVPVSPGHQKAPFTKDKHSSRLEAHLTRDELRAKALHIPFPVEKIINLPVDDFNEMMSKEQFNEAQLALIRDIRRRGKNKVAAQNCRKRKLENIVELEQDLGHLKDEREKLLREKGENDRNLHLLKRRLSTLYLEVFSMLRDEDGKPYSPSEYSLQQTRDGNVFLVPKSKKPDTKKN

RAW264.7 [3] = experiment: Antioxidant activity in mouse RAW264.7 cells assessed as induction of HO1 expression at 100 uM after 6 hrs by immunoblot analysis; assay type: functional, cell-based
RAW264.7 [4] = experiment: Antioxidant activity in mouse RAW264.7 cells assessed as induction of HO1 expression at 50 uM after 24 hrs by immunoblot analysis; assay type: functional, cell-based
RAW264.7 [5] = experiment: Cytotoxicity against mouse RAW264.7 cells at 100 uM after 8 hrs by MTT assay; assay type: cell-based; details: raw264.7, 8 h
RAW264.7 [6] = experiment: Induction of Nrf2 mRNA expression in mouse RAW264.7 cells at 100 uM after 20 hrs by quantitative RT-PCR analysis relative to control; assay type: functional
[7] = target: T1, Nuclear factor erythroid 2-related factor 2 (Mus musculus); experiment: Induction of Nrf2-mediated CAT mRNA expression in mouse RAW264.7 cells at 100 uM after 4 to 24 hrs by quantitative RT-PCR analysis relative to control; assay type: cell-based
RAW264.7 [8] = experiment: Antioxidant activity in mouse RAW264.7 cells assessed as induction of HO1 expression at 100 uM after 72 hrs by immunoblot analysis; assay type: functional, cell-based
[9] = target: T1, Nuclear factor erythroid 2-related factor 2 (Mus musculus); experiment: Induction of Nrf2-mediated GR mRNA expression in mouse RAW264.7 cells at 100 uM after 24 hrs by quantitative RT-PCR analysis relative to control; assay type: cell-based
[10] = target: T1, Nuclear factor erythroid 2-related factor 2 (Mus musculus); experiment: Induction of Nrf2-mediated GCLC mRNA expression in mouse RAW264.7 cells at 100 uM after 24 hrs by quantitative RT-PCR analysis relative to control; assay type: cell-based
RAW264.7 [11] = experiment: Antioxidant activity in LPS-stimulated mouse RAW264.7 cells assessed as induction of HO-1 […] expression after 24 hrs by immunoblot analysis; assay type: functional, cell-based
RAW264.7 [12] = experiment: Antioxidant activity in mouse RAW264.7 cells assessed as induction of HO1 expression at 100 uM after 24 hrs by immunoblot analysis; assay type: functional, cell-based
RAW264.7 [13] = experiment: Antiinflammatory activity in mouse RAW264.7 cells assessed as inhibition of LPS-induced iNOS protein expression after 24 hrs by immunoblot analysis; assay type: functional, cell-based
RAW264.7 [14] = experiment: Antioxidant activity in LPS-stimulated mouse RAW264.7 cells assessed as induction of HO-1 protein expression at 50 uM after 24 hrs by immunoblot analysis; assay type: functional, cell-based
[15] = target: T1, Nuclear factor erythroid 2-related factor 2 (Mus musculus); experiment: Induction of Nrf2-mediated HO1 mRNA expression in mouse RAW264.7 cells at 100 uM after 16 to 20 hrs by quantitative RT-PCR analysis relative to control; assay type: cell-based
RAW264.7 [16] = experiment: Antiinflammatory activity in mouse RAW264.7 cells assessed as inhibition of LPS-induced iNOS protein expression at 100 uM after 4 hrs by immunoblot analysis
[17] = target: T1, Nuclear factor erythroid 2-related factor 2 (Mus musculus); experiment: Induction of Nrf2-mediated NQO1 mRNA expression in mouse RAW264.7 cells at 100 uM after 20 hrs by quantitative RT-PCR analysis relative to control; assay type: cell-based
Outline: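 RAW 264.7 cells (DMEM, 10% FBS, 37°C, 5% CO2) exposed to 100 μM compound for a series of time points without stated LPS activation. Total RNA isolated, converted to cDNA, and NQO1 quantified by TaqMan real-time RT-PCR using mouse-specific assays. Fold change versus control derived by the ΔΔCt relative quantification method (40 cycles, 95/60 °C).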

RAW264.7 [18] = experiment: Antiinflammatory activity in mouse RAW264.7 cells assessed as inhibition of LPS-induced iNOS protein expression at 50 uM after 24 hrs by immunoblot analysis relative to control; assay type: functional, cell-based
RAW264.7 [19] = experiment: Antioxidant activity in LPS-stimulated mouse RAW264.7 cells assessed as induction of HO-1 mRNA expression at 100 uM after 4 hrs by RT-PCR analysis; assay type: functional, cell-based
[20] = target: T1, Nuclear factor erythroid 2-related factor 2 (Mus musculus); experiment: Induction of Nrf2-mediated HO1 […] expression in C57BL/6 mouse primary peritoneal macrophages at 50 uM after 48 hrs by immunoblot analysis
RAW264.7 [21] = experiment: Antioxidant activity in mouse RAW264.7 cells assessed as induction of HO1 expression at 10 to 100 uM by immunoblot analysis; assay type: functional, cell-based; details: TDE = time-dependent effect
RAW264.7 [22] = experiment: Antiinflammatory activity in mouse RAW264.7 cells assessed as inhibition of LPS-induced iNOS protein expression at 100 uM after 24 hrs by immunoblot analysis; assay type: functional, cell-based
RAW264.7 [23] = experiment: Antioxidant activity in LPS-stimulated mouse RAW264.7 cells assessed as induction of HO-1 mRNA expression at 100 uM after 24 hrs by RT-PCR analysis; assay type: functional, cell-based
RAW264.7 [24] = experiment: Antiinflammatory activity in mouse RAW264.7 cells assessed as inhibition of LPS-induced nitric oxide production at 50 to 100 uM after 24 hrs by Griess method; assay type: functional; design: scale not given: the % may be the effect or the level left
[25] = target: T1, Nuclear factor erythroid 2-related factor 2 (Mus musculus); experiment: Induction of nuclear translocation of Nrf2 in mouse RAW264.7 cells assessed as decrease in cytoplasmic fraction at 50 uM after 1 hr; assay type: cell-based
Outline: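 RAW 264.7 macrophages treated with 50 or 100 μM compound for various times (1–4 h window examined). Cytoplasmic and nuclear fractions were separated and probed for Nrf2 by immunoblot. Translocation was scored as loss of cytoplasmic Nrf2 and nuclear accumulation relative to DMSO control.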

CC1(C)[C@@H](O)CC[C@]2(C)C3=C(CC[C@@H]12)[C@@]1(C)CC[C@@]2(C)CC[C@@](C)(C(=O)O)C[C@H]2[C@]1(C)CC3 [BRYONOLIC ACID]
inactive: Activity [1] | Activity (RAW264.7 [8]) | Activity [9] | Activity [10]
active: Activity (RAW264.7 [3]) | Activity (RAW264.7 [4]) | Activity [7] | Activity (RAW264.7 [11]) Dose-dependent effect | Activity (RAW264.7 [12]) | Activity (RAW264.7 [13]) Dose-dependent effect | Activity (RAW264.7 [14]) | Activity [15] | Activity (RAW264.7 [16]) | Activity (RAW264.7 [18]) | Activity (RAW264.7 [19]) | Activity [20] | Activity (RAW264.7 [21]) tde | Activity (RAW264.7 [22]) | Activity (RAW264.7 [23]) | Activity [25]
Non-toxic: Activity (RAW264.7 [5])
72%: Activity (RAW264.7 [24])
1.7: fold change (FC) [2]
11.7: fold change (FC) [17]
1.8: fold change (FC) (RAW264.7 [6])
